Data as given in ChEMBL document CHEMBL1137577, “Inhibitors of the interaction of a thyroid hormone receptor and coactivators: preliminary structure-activity relationships” (J Med Chem, 2007).
Converted amounts (≈) assume the structure as drawn. “And” between values parts separate entries of the source, which are not always exact repeats. Equal values may be shown once.

Key:
[1] = biological target: T1, Thyroid hormone receptor alpha (Homo sapiens, UniProt P10827); test: Displacement of labeled SRC2-2 from human TRalpha by FP assay
T1 sequence (P10827 whole entry): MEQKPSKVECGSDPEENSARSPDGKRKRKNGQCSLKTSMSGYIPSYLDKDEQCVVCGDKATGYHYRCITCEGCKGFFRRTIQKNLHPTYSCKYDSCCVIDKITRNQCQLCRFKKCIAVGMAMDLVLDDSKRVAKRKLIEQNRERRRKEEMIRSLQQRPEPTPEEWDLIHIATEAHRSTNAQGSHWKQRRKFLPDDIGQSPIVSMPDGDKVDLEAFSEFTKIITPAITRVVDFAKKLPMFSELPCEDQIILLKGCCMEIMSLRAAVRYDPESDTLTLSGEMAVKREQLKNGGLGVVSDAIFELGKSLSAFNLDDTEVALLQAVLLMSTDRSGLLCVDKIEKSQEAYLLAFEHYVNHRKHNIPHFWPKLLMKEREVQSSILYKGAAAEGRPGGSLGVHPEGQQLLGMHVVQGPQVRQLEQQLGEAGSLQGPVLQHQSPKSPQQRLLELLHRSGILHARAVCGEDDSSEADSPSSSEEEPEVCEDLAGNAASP

[2] = tested on: ARO; test: Cytotoxicity against human ARO cells after 48 hrs by MTS assay; type: functional; details: read-out: LD50 (the source's name)
[3] = tested on: U2OS; test: Cytotoxicity against human U2OS cells after 48 hrs by MTS assay; type: functional; details: read-out: LD50 (the source's name)
[4] = biological target: T2, Thyroid hormone receptor beta (Homo sapiens, UniProt P10828); test: Displacement of labeled SRC2-2 from human TRbeta expressed in BL21 (DE3) cells FP assay; type: cell-based
T2 sequence (P10828 whole entry): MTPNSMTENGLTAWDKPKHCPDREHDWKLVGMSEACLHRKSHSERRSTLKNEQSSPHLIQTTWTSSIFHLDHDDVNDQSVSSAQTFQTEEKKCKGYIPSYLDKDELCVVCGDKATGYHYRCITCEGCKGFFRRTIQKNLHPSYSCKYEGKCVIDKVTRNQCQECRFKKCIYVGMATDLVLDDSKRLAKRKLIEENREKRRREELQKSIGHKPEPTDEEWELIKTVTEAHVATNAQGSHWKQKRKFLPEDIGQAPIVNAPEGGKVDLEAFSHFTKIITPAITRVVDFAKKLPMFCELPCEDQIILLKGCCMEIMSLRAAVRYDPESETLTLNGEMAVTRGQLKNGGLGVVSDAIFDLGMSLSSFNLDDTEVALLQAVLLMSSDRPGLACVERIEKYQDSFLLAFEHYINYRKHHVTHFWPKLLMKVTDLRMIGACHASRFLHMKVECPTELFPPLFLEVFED
How it was run: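 Competitive fluorescence polarization. Assay liquid was PBS containing 5% DMSO. For TRβ, hTRβ1 LBD (His6, T209-D461) was expressed in BL21 (DE3).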

[5] = physchem; details: PBS
[6] = Permeability across artificial membrane at pH 7.4 by PAMPA assay

SMILES	IC50 [1]	CC50 ([2]; Homo sapiens, ARO, 48 h) [µM]	CC50 ([3]; Homo sapiens, U2OS, 48 h) [µM]	IC50 [4] [µM]	solubility [5] [µM]	Papp [6] [×10⁻⁶ cm/s]	permeability [6]	CC50 [2]	CC50 [3] [µM]
C=CC(=O)c1ccc(CCCCC)cc1	60.9 µM	20	22.7	33.9	–	–	–	–	–
CCCCCCc1ccc(C(=O)CCN(C)CCc2ccccc2)cc1	3.6 µM	2.5	18.4	1.5	15 (≈ 5.27 µg/mL)	–	–	–	–
CCCCCCc1ccc(NC(=O)/C=C/c2ccccc2)cc1	> 100 µM	–	–	> 100	–	–	–	–	–
C=C(CC(=O)Nc1ccc(CCCCCC)cc1)C(=O)O	> 100 µM	183	124	> 100	286 (≈ 82.8 µg/mL)	57	–	–	–
C#CC(=O)Nc1ccc(CCCCCC)cc1	68.9 µM	8	17.1	35.1	60 (≈ 13.8 µg/mL)	621	–	–	–
CCCCCCc1ccc(NC(=O)/C=C\C(=O)O)cc1	17.5 µM	> 200	148	20.3	418 (≈ 115 µg/mL)	–	–	–	–
CCCCCCc1ccc(C(=O)CCN(C)CCO)cc1	3 µM	13.2	13.2	1.6	97 (≈ 28.3 µg/mL)	–	–	–	–
CCCCCCc1ccc(C(=O)CCN(C)C)cc1	[…]	–	–	4.3	–	–	–	–	–
CCCCCCc1ccc(C(=O)CCN(C(C)C)C(C)C)cc1	4.1 µM	15.4	20.7	2	55 (≈ 17.5 µg/mL)	–	–	–	–
CCCCCCc1ccc(C(=O)CCN2CCOCC2)cc1	4.1 µM	7.2	20.8	2.7	110 (≈ 33.4 µg/mL)	–	1210 10^-6 cm/s	–	–
CCCCCCc1ccc(C(=O)CCN2CCC(C(=O)OC)CC2)cc1	6.3 µM	8.2	19.7	3.9	27 (≈ 9.71 µg/mL)	145	–	–	–
CCCCCCc1ccc(C(=O)CCN(C)Cc2ccco2)cc1	22.6 µM	–	–	12.1	–	–	–	–	–
CCCCCCc1ccc(C(=O)CCCBr)cc1	> 100 µM	28.7	25.3	> 100	26 (≈ 8.09 µg/mL)	58	–	–	–
C#CC(=O)Oc1ccc(CCCCCC)cc1	16.7 µM	7.9	13.9	6.2	18 (≈ 4.15 µg/mL)	21	–	–	–
CCCCCCc1ccc(C(=O)CCl)cc1	47.7 µM	–	–	23.1	–	–	–	–	–
CCCCCCc1ccc(C(=O)CF)cc1	> 100 µM	2.4	69	> 100	95 (≈ 21.1 µg/mL)	–	–	–	–
CCCCCCc1ccc(C(=O)C2CO2)cc1 (centres undefined)	47.7 µM	> 200	58	23.1	204 (≈ 47.4 µg/mL)	–	1117 10^-6 cm/s	–	–
C=CC(=O)c1ccc(CCCCCCC)cc1	23 µM	69.2	36.7	10.5	–	–	–	–	–
C=CC(=O)c1ccc(CCCCCCCC)cc1	21.4 µM	111	50.5	11.4	–	–	–	–	–
C=CC(=O)Oc1ccc(CCCCC)cc1	> 100 µM	21.2	36.5	55.8	–	–	–	–	–
C=CC(=O)Oc1ccccc1CCCCCC	39.1 µM	14.6	19.4	8.2	–	–	–	–	–

SMILES	IC50 [1]	CC50 ([2]; Homo sapiens, ARO, 48 h) [µM]	CC50 ([3]; Homo sapiens, U2OS, 48 h) [µM]	IC50 [4] [µM]	solubility [5] [µM]	Papp [6] [×10⁻⁶ cm/s]	permeability [6]	CC50 [2]	CC50 [3] [µM]
C=CC(=O)c1ccc(CCCCCC)cc1	28.1 µM and 45.2 µM	–	10.1	–	36 (≈ 7.79 µg/mL)	38	–	4.5 µM and 29.5 µM	18.8
CCCCCCc1ccc(C(=O)/C=C\C(=O)O)cc1	19.2 µM	5.5	57.4	17.7	252 (≈ 65.6 µg/mL)	66	–	–	–
C=C(C)C(=O)c1ccc(CCCCCCC)cc1	52.9 µM	10.7	18.7	23.2	37 (≈ 9.04 µg/mL)	43	–	–	–
C=CC(=O)c1ccc(CC(C)(C)C)cc1	69.6 µM	5.8	27.5	43.5	–	–	–	–	–
C/C=C(\C)C(=O)c1ccc(CCCCCCC)cc1	> 100 µM	> 200	> 200	> 100	36 (≈ 9.3 µg/mL)	–	–	–	–
CCCCCCc1ccc(C(=O)CC)cc1	> 100 µM	–	–	> 100	–	–	–	–	–
C=CC(=O)c1ccc(CCCC)cc1	71 µM	9.9	25.6	66	–	–	–	–	–
CCCCCCc1ccc(NC(=O)CCC(=O)O)cc1	> 100 µM	–	–	> 100	–	–	–	–	–
CCCCCCc1ccc(NC(=O)C=C(C)C)cc1	> 100 µM	> 200	> 200	> 100	37 (≈ 9.6 µg/mL)	98	–	–	–
C=CC(=O)[C@H]1CC[C@H](CC(C)(C)C)CC1	75.6 µM	92.8	50.2	69.1	–	–	–	–	–
C=CC(=O)Oc1ccc(CCC)cc1	> 100 µM	4.8	121	61	–	–	–	–	–
CCCC(=O)Nc1cccc2c1CCCC2	85.3 µM	54.7	101	69.8	–	–	–	–	–
CCCCCCc1ccc(C(=O)CCBr)cc1	4.2 µM	40.1	17	3	85 (≈ 25.3 µg/mL)	–	–	–	–
CCCCCCc1ccc(C(=O)CCN(CCCC)CCCC)cc1	6.9 µM	5.4	25.5	4.2	152 (≈ 52.5 µg/mL)	–	–	–	–
C/C=C/C(=O)c1ccc(CCCCCCC)cc1	18.9 µM	1.4	11.6	7.6	41 (≈ 10 µg/mL)	7	–	–	–
CCCCCCCc1ccc(C(=O)C=C(C)C)cc1	> 100 µM	> 200	> 200	> 100	24 (≈ 6.2 µg/mL)	–	–	–	–
CCCCCCc1ccc(C(=O)CCNCCC)cc1	25.8 µM	107	160	15.2	354 (≈ 97.5 µg/mL)	254	–	–	–
C=CC(=O)Nc1ccc(CCCCCC)cc1	21.6 µM	113	66.5	17.9	47 (≈ 10.9 µg/mL)	833	–	–	–
C/C=C/C(=O)Nc1ccc(CCCCCC)cc1	> 100 µM	> 200	> 200	> 100	42 (≈ 10.3 µg/mL)	432	–	–	–
CCCCCCc1ccc(C(=O)CCN(C2CCCCC2)C2CCCCC2)cc1	16.5 µM	–	–	12.7	–	–	–	–	–
CCCCCCCc1ccc(C(=O)/C=C/c2ccccc2)cc1	> 100 µM	> 200	57	> 100	30 (≈ 9.19 µg/mL)	–	–	–	–
